mIAP inh: blocks mouse intestinal alkaline phosphatase; 0.2% of 330,000 active; AID 2806; purified mouse IAP, CDP-Star luminescence, 30 min; inhibition, % at 10 µM;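 active means inhibition of at least 40% at 10 µM in the primary screen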
hIAP activ: increases human intestinal alkaline phosphatase activity; activation factor at 10 µM; 0.16% of 330,000 active; AID 2524; P09923; purified human IAP, CDP-Star luminescence, 30 min; stronger effect = higher value; 1 = vehicle-only enzyme, 0 = enzyme-free background;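 active means activation factor of the enzyme at least 2-fold when tested at 20 µM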
Target sequence (P09923 whole entry, looked up): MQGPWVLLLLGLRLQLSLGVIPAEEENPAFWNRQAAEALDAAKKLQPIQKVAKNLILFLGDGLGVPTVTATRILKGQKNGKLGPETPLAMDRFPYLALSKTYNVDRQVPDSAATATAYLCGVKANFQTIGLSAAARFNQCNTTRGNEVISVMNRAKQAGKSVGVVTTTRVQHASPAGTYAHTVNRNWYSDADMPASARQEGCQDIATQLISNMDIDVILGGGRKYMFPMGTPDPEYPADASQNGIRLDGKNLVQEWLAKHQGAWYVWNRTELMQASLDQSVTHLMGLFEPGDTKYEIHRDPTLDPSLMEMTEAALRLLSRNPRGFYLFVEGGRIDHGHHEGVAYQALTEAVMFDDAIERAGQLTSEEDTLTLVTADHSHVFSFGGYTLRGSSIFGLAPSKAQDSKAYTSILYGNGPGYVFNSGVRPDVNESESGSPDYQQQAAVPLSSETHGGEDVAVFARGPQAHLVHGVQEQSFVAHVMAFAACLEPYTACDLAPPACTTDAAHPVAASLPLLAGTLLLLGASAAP
hIAP block: blocks human intestinal alkaline phosphatase; 0.12% of 330,000 active; P09923; inhibition, % at 10 µM; purified IAP, CDP-Star luminescence, 30 min;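 active means inhibition reaching a set limit with compound at 10 µM in the primary screen, cut at about 35% in these data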
bIAP inh: intestinal alkaline phosphatase (bovine) inhibition; purified bovine IAP, CDP-star luminescence, 30 min; inhibition, % at 20 µM; 190,000 tested, under 10 active;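 active means over 50% inhibition of intestinal alkaline phosphatase at 20 µM in the single-dose screen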
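Assay system – bovine IAP enzyme · Quantity – bovine IAP at 1/65,000,000 final dilution · Detection – CDP-star luminescence signal · Times – 30 min reaction at room temperature · Also added – CDP-star substrate at 30 µM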
bIAP activator: increases bovine intestinal alkaline phosphatase activity. purified bovine IAP, CDP-star luminescence, 30 min; stronger effect = higher value; fold of DMSO-control signal, blank-subtracted. activation factor at 20 µM. 0.17% of 200,000 active. AID 1016;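 active means activation factor of 2 or more at 20 µM, a signal rise over negative controls twice the positive control's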
mIAP activ: mouse IAP activation; muIAP, CDP-Star luminescence, 30 min; stronger effect = higher value; 1 = vehicle-only enzyme signal, 0 = enzyme-free wells; activation factor at 10 µM; 0.24% of 330,000 active;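 active means activation factor of at least 2 at 20 µM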
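System: Mouse IAP enzyme | Also added: CDP-Star substrate | Dosing: Compounds dispensed in DMSO | Schedule: 30 min enzyme-substrate-compound incubation at room temperature | Technique: Chemiluminescence readout | Control set: DMSO-only wells and no-enzyme negative control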
hIAP act confirm: human IAP activation confirmation | shares compounds with hIAP activ | 10% of 880 active | activation (%Activity, negative = activation), % at 8.3 µM | purified IAP, CDP-Star luminescence, 30 min; stronger effect = lower value;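 active means at least twofold enzyme activation in any of six single-dose repeats, which the averaged readout prints as negative percent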
Of the large screens only hits and unclear results are named; the others gave an inactive call (follow-up assays come after a bar, where shown). Shown are actives, neighbours in structure and some others; about 0.77% of the full set was active somewhere.

Cc1ccc(NC(=O)c2cc(-c3ccccc3O)n[nH]2)cc1Cl	none (no result: bIAP inh, bIAP activator)
NC(=O)c1sc2nc(-c3cccnc3)ccc2c1N	none (no result: bIAP inh, bIAP activator)
COc1ccc(CNC(=O)Cn2nc(C)c3c(C)n(-c4ccc(C)cc4)nc3c2=O)cc1OC	none (no result: bIAP inh, bIAP activator)
O=C(Nc1nccs1)c1nc[nH]c1C(=O)NCc1ccccc1	hIAP activ 2.37 (no result: bIAP inh, bIAP activator) | hIAP act confirm inactive
CCOC(=O)C1=CNS(=O)(=O)NC1c1ccc(C[C@H](NC(=O)CNC(=O)CCc2ccccc2)C(N)=O)cc1 (some centres undefined)	none (no result: hIAP activ, hIAP block, bIAP inh, bIAP activator)
Cc1nc(=O)c(-c2ccccc2)c(C)n1-c1cccc(/C=C/C(=O)O)c1	none (no result: bIAP inh, bIAP activator)
COC(=O)CSc1nc2cc3c(cc2cc1C)OCO3	none
O=C(N/N=C/c1cccs1)c1cc(-c2ccc(Cl)s2)[nH]n1	hIAP activ 2 (no result: bIAP inh, bIAP activator) | hIAP act confirm inactive
CCN1/C(=C/C=C/c2oc3ccc4ccccc4c3[n+]2CC)Oc2ccc3ccccc3c21	mIAP inh 47.2, hIAP block 43.6
Cc1nn(C)c(C)c1NC(=O)Nc1cccc(C(F)(F)F)c1	none
COc1ccccc1N1C(=O)N(CC(=O)C(C)(C)C)c2ccccc2S1(=O)=O	none (no result: bIAP inh, bIAP activator)
CCNc1nc(NCC)nc(-n2nc(C)cc2C)n1	hIAP block 40.7 | hIAP act confirm inactive
O=Nc1[nH]c(=O)c(/C=C(\O)c2ccccc2)nc1NO	hIAP activ 2.1 (no result: bIAP inh, bIAP activator) | hIAP act confirm -85
Cc1ccc(C(=O)NNC(=O)CCC(=O)NCc2ccccc2)cc1Br	hIAP activ 2.2 (no result: bIAP inh, bIAP activator) | hIAP act confirm inactive
NS(=O)(=O)c1ccc2nc(NC(=O)c3ccc4ncsc4c3)sc2c1	hIAP block 36 (no result: bIAP inh, bIAP activator) | hIAP act confirm inactive
CC(C)N(Cc1ccccc1)C(=O)COC(=O)c1cnc(Cl)c(Cl)c1	none (no result: bIAP inh, bIAP activator)
Cc1cc(NS(=O)(=O)c2ccc(NC(=O)C(C(C)C)N3C(=O)c4ccccc4C3=O)cc2)nc(C)n1 (centres undefined)	hIAP block 38.8 | hIAP act confirm inactive
CNC(=O)c1[nH]cnc1C(=O)Nc1ccccn1	hIAP activ 2.1 | hIAP act confirm inactive
O=c1ccc2cc(O)c(O)cc2o1	hIAP block 40 | hIAP act confirm inactive
CCCCCc1c(C)nc(Nc2nc(C)c3cc(OC)ccc3n2)[nH]c1=O	hIAP activ 2.1 | hIAP act confirm inactive
S=C(NCc1ccccn1)Nc1cccc(Cl)c1	none
Cc1onc(-c2ccccc2)c1C(=O)Nc1ccc(OC(C)C)cc1	none
CC(C)Oc1cccc(C(=O)Nc2ncn[nH]2)c1	hIAP activ 2.24 (no result: bIAP inh, bIAP activator) | hIAP act confirm inactive
COc1ccc(C(=O)Nc2cccc(C)c2)cc1S(=O)(=O)N1CCOCC1	none
Cc1ccc(NC(=O)NNC(=O)c2cc3ccccc3cc2O)cc1	hIAP activ 2.12 (no result: bIAP inh, bIAP activator) | hIAP act confirm -69.5
CN(Cc1ccccc1)C(=O)c1[nH]cnc1C(=O)Nc1nccs1	hIAP activ 2.45 (no result: bIAP inh, bIAP activator) | hIAP act confirm -141.0
COc1ccc2nc(N3CCC(O)CC3)c(C#N)cc2c1	hIAP block 35.0 | hIAP act confirm inactive
O=C1C=C(N2CCOCC2)c2ccccc2C1=O	hIAP block 44.6 (no result: bIAP inh, bIAP activator) | hIAP act confirm inactive
CCc1nn(C(C)C(=O)NC2CCCCCC2)c(=O)c2cc3occc3n12 (centres undefined)	none (no result: bIAP inh, bIAP activator)
Cc1onc(-c2ccccc2)c1NC(=O)Nc1ccc(OC(F)F)cc1	mIAP activ 2 (no result: bIAP inh, bIAP activator)
CC(C)(C)c1cn(-c2ccc(F)cc2)c(=S)[nH]1	hIAP block 35 | hIAP act confirm inactive
Cc1ccc(SCc2nc3ccccc3[nH]2)cc1	none
CCc1nn(CC(=O)NC(C)CCc2ccccc2)c(=O)c2cc3cc(F)ccc3n12 (centres undefined)	hIAP activ 2.2 (no result: bIAP inh, bIAP activator) | hIAP act confirm inactive
CCOc1ccccc1N(CC(=O)N1CCCC1)S(C)(=O)=O	none (no result: bIAP inh, bIAP activator)
CSCCC(NC(=O)c1ccccc1Cl)C(=O)NNC(=O)c1ccccc1O (centres undefined)	none (no result: bIAP inh, bIAP activator)
CCCn1c(/C=C/c2ccccc2)nc2ccccc21	hIAP activ 3.1 | hIAP act confirm inactive
O=C(CNC(=O)c1ccc(Cl)cc1Cl)OCc1nnc(-c2ccccc2)o1	none (no result: bIAP inh, bIAP activator)
CC(C)Oc1ccc(C(=O)Nc2ncn[nH]2)cc1	hIAP activ 2.01 (no result: bIAP inh, bIAP activator) | hIAP act confirm -64.7
COc1ccc(NC(=O)N(C)C[C@H]2Oc3ccc(NC(=O)c4ccncc4)cc3C(=O)N([C@H](C)CO)C[C@@H]2C)cc1	none (no result: bIAP inh, bIAP activator)
O=C(NNC(=O)c1ccccc1F)c1cccc(S(=O)(=O)N2CCc3ccccc32)c1	none (no result: bIAP inh, bIAP activator)
Cc1ccc(Cl)cc1-n1c(SCC(=O)NCCC2=CCCCC2)nc2n[nH]c(C)c2c1=N	none (no result: bIAP inh, bIAP activator)
Cc1cc(O)c(-c2cc(C(=O)NCCc3ccc(S(N)(=O)=O)cc3)[nH]n2)cc1C	hIAP activ 2.2 (no result: bIAP inh, bIAP activator) | hIAP act confirm inactive
O=C(Nc1cc(Cl)cc(Cl)c1)C1CCC(=O)N1Cc1ccccc1Cl (centres undefined)	mIAP activ 2.04
CN1CCN(C(=O)C2CCC(=O)N(CCc3cccc(F)c3)C2)CC1 (centres undefined)	none (no result: bIAP inh, bIAP activator)
O=C(Nc1ccc(Cl)c(Cl)c1)Oc1ccc(NC(=O)c2ccco2)cc1	hIAP activ 2, mIAP activ 2.2 | hIAP act confirm inactive
c1ccc2c3c(cc(N4CCOCC4)c2c1)OC1(N2CCOCC2)CCCCC1O3 (centres undefined)	hIAP block 85 | hIAP act confirm inactive
Cc1ccccc1CNC(=O)c1ccccc1N	hIAP block 36 | hIAP act confirm inactive
Cc1ccc(C)c(N(C(=O)c2csnn2)C(C(=O)NC2CCCCC2)c2ccccn2)c1 (centres undefined)	none (no result: bIAP inh, bIAP activator)
Cc1ccc(NC(=S)NC(=O)C2CCCCC2)c(Br)c1	none (no result: bIAP inh, bIAP activator)
Cc1ccc2c(c1)Oc1ccc([N+](=O)[O-])cc1C(=O)N2	hIAP activ 2.4 | hIAP act confirm inactive
O=C(/C=C/c1ccc(O)c(O)c1)OCCc1ccccc1	none (no result: bIAP inh, bIAP activator)
c1ccc(COc2ccc(Nc3ncnc4nc[nH]c34)cc2)cc1	hIAP activ 2.4 | hIAP act confirm inactive
Cc1ccc(C(=O)NCCNC(=O)COc2ccc(C)c(C)c2)cn1	none (no result: bIAP inh, bIAP activator)
CCOC(=O)C1CCN(C(=O)C2(NC(=O)Nc3ccccc3C)CCCCC2)CC1	none (no result: bIAP inh, bIAP activator)
CCNS(=O)(=O)c1ccc(CCC(=O)N2CCCC2)cc1	hIAP block 42 (no result: bIAP inh, bIAP activator) | hIAP act confirm inactive
CC(NC(=O)CCc1nnc(CCCc2ccccc2)o1)c1ccccc1 (centres undefined)	none
CCC(O)c1nc2ccccc2n1CCc1ccccc1 (centres undefined)	none (no result: bIAP inh, bIAP activator)

Compound activity (PubChem BioAssay)
